This passage reports IC50 results from ChEMBL document CHEMBL1147128, “Development of molecular probes for second-site screening and design of protein tyrosine phosphatase inhibitors” (J Med Chem, 2007).

Experiment [1] in a line: Inhibition of Yersinia pestis YopH expressed in Escherichia coli. In outline:
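GST-YopH was purified on glutathione-Sepharose and dialysed into 30 mM Tris, 150 mM NaCl, then with 1 mM DTT. Assayed with pNPP at Km (1 mM), 30°C, 0.15 M Bis-Tris pH 6.0, 1.0 mM DTT, 5% DMSO final. Compound (0.0128–1000 μM) was preincubated 10 min at RT, then reacted 20 min. NaOH quench, A405 with the no-enzyme blank subtracted, IC50 by the hyperbolic fit.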

Experiment [2] deals with Dual specificity protein phosphatase 3 (Homo sapiens, UniProt P51452). As to the kind of experiment: Inhibition of VHR. The method, boiled down:
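VHR was assayed with pNPP at its Km of 1.5 mM, at 30°C in 0.15 M Bis-Tris pH 6.0 (150 mM ionic strength, NaCl), 1.0 mM DTT, 5% DMSO final. Eight compound concentrations from 0.0128 to 1000 μM were preincubated 10 min at RT, then reacted 20 min. NaOH quench, read at 405 nm with the enzyme-free blank corrected. IC50 from Vi/V0 = IC50/(IC50+[I]).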

In experiment [3] the target is T1, Tyrosine-protein phosphatase non-receptor type 2 (Homo sapiens, UniProt P17706).
T1 sequence (P17706 whole entry): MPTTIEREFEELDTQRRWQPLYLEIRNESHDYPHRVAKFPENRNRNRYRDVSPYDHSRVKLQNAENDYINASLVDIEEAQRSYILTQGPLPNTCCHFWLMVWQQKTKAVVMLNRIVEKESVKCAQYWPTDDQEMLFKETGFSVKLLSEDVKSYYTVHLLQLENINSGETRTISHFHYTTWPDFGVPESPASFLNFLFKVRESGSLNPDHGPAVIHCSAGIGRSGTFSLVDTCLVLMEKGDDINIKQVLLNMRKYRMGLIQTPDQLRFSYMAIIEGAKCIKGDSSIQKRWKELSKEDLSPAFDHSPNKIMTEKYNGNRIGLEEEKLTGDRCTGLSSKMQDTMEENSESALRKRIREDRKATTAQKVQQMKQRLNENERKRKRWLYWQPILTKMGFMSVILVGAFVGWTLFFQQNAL
As to the kind of experiment: Inhibition of TCPTP. In outline:
(§1)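 Hydrolysis of pNPP at its Km (1 mM) was measured at 30°C in 0.15 M Bis-Tris pH 6.0, ionic strength 150 mM with NaCl, 1.0 mM DTT, 5% DMSO final. Enzyme and compound (0.0128–1000 μM, 5-fold steps) were preincubated 10 min at room temperature, then reacted 20 min. The reaction was quenched with 1 M NaOH and read at 405 nm, with the no-enzyme background subtracted. IC50 came from the fit Vi/V0 = IC50/(IC50+[I]).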

Experiment [4] deals with T2, Receptor-type tyrosine-protein phosphatase C (Homo sapiens, UniProt P08575).
T2 sequence (P08575 whole entry): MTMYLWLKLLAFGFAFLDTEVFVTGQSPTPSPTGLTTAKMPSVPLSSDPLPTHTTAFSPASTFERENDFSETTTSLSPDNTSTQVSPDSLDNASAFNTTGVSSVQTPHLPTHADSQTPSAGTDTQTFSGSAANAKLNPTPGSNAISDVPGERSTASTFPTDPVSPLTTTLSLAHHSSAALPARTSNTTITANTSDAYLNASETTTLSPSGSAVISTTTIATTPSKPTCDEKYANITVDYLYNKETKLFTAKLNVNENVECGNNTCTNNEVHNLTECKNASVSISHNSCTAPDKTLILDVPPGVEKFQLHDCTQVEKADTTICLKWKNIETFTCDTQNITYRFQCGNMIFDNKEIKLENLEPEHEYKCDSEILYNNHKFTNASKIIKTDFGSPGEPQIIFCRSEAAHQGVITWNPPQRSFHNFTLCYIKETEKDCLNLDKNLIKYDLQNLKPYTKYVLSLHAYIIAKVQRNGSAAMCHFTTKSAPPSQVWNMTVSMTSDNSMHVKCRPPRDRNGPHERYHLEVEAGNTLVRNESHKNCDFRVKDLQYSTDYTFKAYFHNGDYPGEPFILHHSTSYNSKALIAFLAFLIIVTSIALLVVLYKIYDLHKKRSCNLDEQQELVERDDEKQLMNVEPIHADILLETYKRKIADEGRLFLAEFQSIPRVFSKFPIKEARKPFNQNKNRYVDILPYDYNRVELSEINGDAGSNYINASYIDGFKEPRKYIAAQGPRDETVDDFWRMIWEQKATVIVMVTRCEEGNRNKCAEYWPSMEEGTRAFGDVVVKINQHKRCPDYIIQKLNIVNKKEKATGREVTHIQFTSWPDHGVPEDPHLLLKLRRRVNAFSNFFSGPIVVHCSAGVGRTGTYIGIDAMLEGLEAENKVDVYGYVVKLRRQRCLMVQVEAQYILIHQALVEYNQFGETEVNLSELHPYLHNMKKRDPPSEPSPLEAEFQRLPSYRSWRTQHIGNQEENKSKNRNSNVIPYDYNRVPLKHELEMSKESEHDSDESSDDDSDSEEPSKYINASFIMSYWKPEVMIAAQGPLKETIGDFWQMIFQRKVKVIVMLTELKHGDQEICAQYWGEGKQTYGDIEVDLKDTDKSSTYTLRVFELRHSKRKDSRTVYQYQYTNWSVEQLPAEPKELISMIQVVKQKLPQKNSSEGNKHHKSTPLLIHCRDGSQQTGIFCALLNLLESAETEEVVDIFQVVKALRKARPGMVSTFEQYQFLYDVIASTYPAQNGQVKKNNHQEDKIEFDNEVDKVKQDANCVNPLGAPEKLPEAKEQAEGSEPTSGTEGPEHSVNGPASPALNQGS
As to the kind of experiment: Inhibition of CD45. In outline:
as §1

The target in experiment [5] is T3, Tyrosine-protein phosphatase non-receptor type 7 (Homo sapiens, UniProt P35236).
T3 sequence (P35236 whole entry): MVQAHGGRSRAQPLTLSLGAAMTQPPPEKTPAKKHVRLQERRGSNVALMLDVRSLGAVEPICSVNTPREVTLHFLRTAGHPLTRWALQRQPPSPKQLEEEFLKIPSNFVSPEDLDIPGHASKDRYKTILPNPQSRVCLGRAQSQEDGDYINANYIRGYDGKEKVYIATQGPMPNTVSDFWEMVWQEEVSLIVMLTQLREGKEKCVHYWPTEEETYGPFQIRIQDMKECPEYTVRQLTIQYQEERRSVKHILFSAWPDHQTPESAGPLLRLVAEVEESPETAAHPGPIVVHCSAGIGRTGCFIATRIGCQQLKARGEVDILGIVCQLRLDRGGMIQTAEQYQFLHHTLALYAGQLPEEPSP
As to the kind of experiment: Inhibition of HePTP. In outline:
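pNPP was held at its Km of 2.5 mM for HePTP. Assay at 30°C in 0.15 M Bis-Tris pH 6.0 (ionic strength 150 mM, NaCl), 1.0 mM DTT, 5% DMSO final. Compound (0.0128–1000 μM) and enzyme were preincubated 10 min at RT, then reacted 20 min with substrate. NaOH quench, A405 minus the no-enzyme blank. IC50 fit to Vi/V0 = IC50/(IC50+[I]).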

Experiment [6] addresses T4, Tyrosine-protein phosphatase non-receptor type 1 (Homo sapiens, UniProt P18031).
T4 sequence (P18031 whole entry): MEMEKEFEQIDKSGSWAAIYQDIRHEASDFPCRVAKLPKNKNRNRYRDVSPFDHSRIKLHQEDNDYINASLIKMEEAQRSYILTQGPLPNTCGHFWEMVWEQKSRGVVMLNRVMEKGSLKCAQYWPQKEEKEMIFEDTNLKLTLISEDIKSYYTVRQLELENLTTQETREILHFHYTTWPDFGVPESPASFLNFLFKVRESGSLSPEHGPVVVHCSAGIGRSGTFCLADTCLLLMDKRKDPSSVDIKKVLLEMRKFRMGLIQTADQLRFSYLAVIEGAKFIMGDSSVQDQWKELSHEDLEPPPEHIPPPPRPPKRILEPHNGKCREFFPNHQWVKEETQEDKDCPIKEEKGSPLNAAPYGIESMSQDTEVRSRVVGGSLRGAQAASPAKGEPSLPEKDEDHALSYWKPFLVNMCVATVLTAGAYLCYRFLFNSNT
As to the kind of experiment: Inhibition of PTP1B. The method, boiled down:
as §1

SMILES strings stand for the structures.

Dual specificity protein phosphatase 3, sequence (P51452 whole entry): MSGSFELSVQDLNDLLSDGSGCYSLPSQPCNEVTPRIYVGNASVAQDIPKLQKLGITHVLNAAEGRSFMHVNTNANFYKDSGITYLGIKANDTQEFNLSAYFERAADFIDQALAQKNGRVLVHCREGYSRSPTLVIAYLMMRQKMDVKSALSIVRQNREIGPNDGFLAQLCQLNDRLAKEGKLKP

The term IC50 denotes the concentration that inhibits the measured activity by half. The low end stands for greater potency in that assay, the high end for weaker potency in that assay. Regarding `CC1(C)CC(NC(=O)/C=C/c2ccc(-c3ccc(O)c(C(=O)O)c3)o2)CC(C)(C)N1[O]`, the concentration for half-maximal inhibition (IC50) worked out at 3 µM in experiment [1]; 12 µM in experiment [2]; 14 µM in experiment [3]; 14 µM in experiment [4]; 7.5 µM in experiment [5]; 24 µM in experiment [6].

Turning to `COC(=O)c1cc(NC(=O)CCCC(=O)NC2CC(C)(C)N([O])C(C)(C)C2)ccc1O`, the IC50 in experiment [1], in experiment [2], in experiment [3], in experiment [4], in experiment [5] and in experiment [6] was more than 1000 µM each time.

For `CC1(C)CC(NCc2ccc(-c3ccc(O)c(C(=O)O)c3)o2)CC(C)(C)N1[O]`, the half-inhibitory concentration (IC50) in experiment [1] was 50 µM; in experiment [2], 241 µM; in experiment [3] it was 685 µM; in experiment [4], more than 1000 µM; in experiment [5] it was more than 1000 µM; in experiment [6] it was more than 1000 µM.

Regarding `CC1(C)CC(NC(=O)/C=C/c2ccc(-c3ccc([N+](=O)[O-])cc3)o2)CC(C)(C)N1[O]`, the half-inhibitory concentration (IC50) in experiment [1] was 47 µM; in experiment [2], 1000 µM; in experiment [3] it was more than 1000 µM; in experiment [4], more than 1000 µM; in experiment [5] it was more than 1000 µM; in experiment [6], more than 1000 µM.

Turning to `COC(=O)c1cc(-c2ccc(CNC3CC(C)(C)N([O])C(C)(C)C3)o2)ccc1O`, the concentration for half-maximal inhibition (IC50) was more than 1000 µM in experiment [1]; 850 µM in experiment [2]; more than 1000 µM in experiment [3]; more than 1000 µM in experiment [4]; more than 1000 µM in experiment [5]; more than 1000 µM in experiment [6].

Turning to `CC1(C)CC(NC(=O)/C=C/c2ccc(-c3cccc([N+](=O)[O-])c3)o2)CC(C)(C)N1[O]`, the IC50 in experiment [1] was 46 µM; in experiment [2], 200 µM; in experiment [3] it was 260 µM; in experiment [4] it was more than 1000 µM; in experiment [5] it was 211 µM; in experiment [6] it was 1000 µM.

For the compound `CC1(C)CC(NC(=O)CCCC(=O)Nc2ccc(O)c(C(=O)O)c2)CC(C)(C)N1[O]`, the IC50 in experiment [1] is 336 µM; in experiment [2], 1000 µM; in experiment [3] it was more than 1000 µM; in experiment [4], more than 1000 µM; in experiment [5] it was more than 1000 µM; in experiment [6], more than 1000 µM.
